{"source": "ChEMBL document CHEMBL3525963", "about": "“Tissue distribution and elimination of [14C]apixaban in rats” (Drug Metab Dispos, 2011)", "format_in_all_cases": "ADME, organism-based", "parameters_in_all_cases": "dose 5 mg/kg, dosed compound name [14C]-apixaban, route oral", "settings_in_all_cases": "in vivo", "key": {"[1]": {"test_system": "Blood", "experiment": "Cmax in lactating Sprague-Dawley rat blood at 5 mg/kg, po administered as single dose", "outline": "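Lactating SD rats received a single oral gavage of 5 mg/kg (108 μCi/kg) in 0.5% Tween 80/Labrafil. Three rats were sampled per time point at 0.5-24 h. Oxytocin was given sc 15 min before milking under anesthesia. Milk, blood and plasma were counted in duplicate by liquid scintillation for 10 min and expressed as apixaban equivalents.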"}, "[2]": {"test_system": "Rattus norvegicus", "experiment": "Biodistribution in female Sprague-Dawley rat bone marrow at 5 mg/kg, po administered as single dose measured after 0.5 hrs", "outline": "(§1)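 [14C]apixaban (20 μCi/mL in dosing solution) in 0.5% Tween 80 in Labrafil given by oral gavage to fasted female rats, 206-213 g, at 100 μCi/kg. One rat per time point was euthanized and snap-frozen. Sagittal 40 µm whole-body sections were read by QWBA phosphor imaging against [14C]glucose standards. Results are in µg eq apixaban/g, with LLOQ 0.037 μg eq/g.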"}, "[3]": {"test_system": "Rattus norvegicus", "experiment": "Biodistribution in male Sprague-Dawley rat pituitary gland at 5 mg/kg, po administered as single dose measured after 8 hrs"}, "[4]": {"test_system": "Harderian gland", "experiment": "Biodistribution in male Sprague-Dawley rat harderian gland at 5 mg/kg, po administered as single dose measured after 8 hrs", "outline": "(§2)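 [¹⁴C]Apixaban given by oral gavage at 5 mg/kg (100 μCi/kg) in 0.5% Tween 80 in Labrafil (1.0 mg/mL dosing solution) to rats fasted overnight through 4 h post-dose. One rat per time point; carcass frozen in hexane/dry ice. Quantitative whole-body autoradiography used 40 µm sagittal sections and a phosphor imaging plate calibrated with [¹⁴C]glucose standards (0.001–6.5 μCi/g). Read-out in µg eq apixaban/g; LLOQ 0.037 μg eq/g.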"}, "[5]": {"test_system": "Muscle tissue", "experiment": "Biodistribution in pregnant Sprague-Dawley rat muscle at 5 mg/kg, po administered as single dose measured after 1 hr"}, "[6]": {"test_system": "Blood", "experiment": "Biodistribution in pregnant Sprague-Dawley rat blood at 5 mg/kg, po administered as single dose measured after 8 hrs", "outline": "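Fasted pregnant SD rats (n=6, 270-319 g) each received one oral gavage dose of [14C]apixaban, 5 mg/kg (100 μCi/kg), in 0.5% Tween 80/Labrafil. One rat was killed at each of 0.5, 1, 4, 8, 24 and 48 h. Carcasses were frozen in hexane/dry ice, cut into 40 µm sagittal sections, exposed to phosphor plates and quantified against [14C]glucose standards as µg eq/g. LLOQ was 0.037 µg eq/g.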"}, "[7]": {"test_system": "Liver", "experiment": "Biodistribution in female Sprague-Dawley rat liver at 5 mg/kg, po administered as single dose measured after 8 hrs", "outline": "as §2"}, "[8]": {"test_system": "Spleen", "experiment": "Biodistribution in female Sprague-Dawley rat spleen at 5 mg/kg, po administered as single dose measured after 8 hrs", "outline": "as §2"}, "[9]": {"test_system": "Rattus norvegicus", "experiment": "Biodistribution in male Sprague-Dawley rat kidney cortex at 5 mg/kg, po administered as single dose measured after 72 hrs", "outline": "(§3)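 Fasted male SD rats (225-252 g) each received one oral gavage dose of [14C]apixaban, 5 mg/kg (100 μCi/kg), in 0.5% Tween 80/Labrafil vehicle. One rat was killed per time point, from 0.5 to 168 h. Frozen carcasses were cut into 40 µm sagittal whole-body sections and read by QWBA phosphor imaging against [14C]glucose calibrants. Results are in µg apixaban eq/g; BLQ <0.037 µg eq/g.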"}, "[10]": {"test_system": "Rattus norvegicus", "experiment": "Biodistribution in female Sprague-Dawley rat bone marrow at 5 mg/kg, po administered as single dose measured after 1 hr", "outline": "as §1"}, "[11]": {"test_system": "Rattus norvegicus", "experiment": "Biodistribution in pregnant Sprague-Dawley rat pituitary gland at 5 mg/kg, po administered as single dose measured after 4 hrs"}, "[12]": {"test_system": "Brain", "experiment": "Biodistribution in pregnant Sprague-Dawley rat brain at 5 mg/kg, po administered as single dose measured after 1 hr"}, "[13]": {"test_system": "Blood", "experiment": "Biodistribution in female Sprague-Dawley rat blood at 5 mg/kg, po administered as single dose measured after 8 hrs", "outline": "as §2"}, "[14]": {"test_system": "Liver", "experiment": "Biodistribution in male Sprague-Dawley rat liver at 5 mg/kg, po administered as single dose measured after 72 hrs", "outline": "as §3"}, "[15]": {"test_system": "Muscle tissue", "experiment": "Biodistribution in pregnant Sprague-Dawley rat muscle at 5 mg/kg, po administered as single dose measured after 0.5 hrs"}, "[16]": {"test_system": "Muscle tissue", "experiment": "Biodistribution in pregnant Sprague-Dawley rat muscle at 5 mg/kg, po administered as single dose measured after 4 hrs"}, "[17]": {"test_system": "Blood", "experiment": "AUC (0 to t) in lactating Sprague-Dawley rat blood at 5 mg/kg, po administered as single dose"}, "[18]": {"test_system": "Harderian gland", "experiment": "Biodistribution in female Sprague-Dawley rat harderian gland at 5 mg/kg, po administered as single dose measured after 72 hrs", "outline": "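Quantitative whole-body autoradiography was run after a single 5 mg/kg (100 μCi/kg) oral gavage to fasted female or pregnant SD rats, one rat per time point. Carcasses were frozen in hexane/dry ice, and 40 µm sagittal sections were dried at −20°C for at least 48 h. Sections were exposed to a phosphor plate alongside [14C]glucose standards (0.001–6.5 µCi/g). Results are µg eq/g, with LLOQ 0.037 µg eq/g.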"}, "[19]": {"test_system": "Rattus norvegicus", "experiment": "Biodistribution in male Sprague-Dawley rat bone marrow at 5 mg/kg, po administered as single dose measured after 24 hrs", "outline": "as §3"}, "[20]": {"test_system": "Rattus norvegicus", "experiment": "Biodistribution in fetal blood of pregnant Sprague-Dawley rat at 5 mg/kg, po administered as single dose measured after 0.5 hrs", "outline": "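Pregnant rats, 270-319 g and fasted overnight, received [14C]apixaban by oral gavage at 100 μCi/kg in 0.5% Tween 80/Labrafil. One dam per time point was euthanized and frozen in hexane/dry ice. Fetal tissue radioactivity was measured by QWBA on 40 µm sagittal sections calibrated with [14C]glucose standards. Values are in µg eq/g, with LLOQ 0.037 μg eq/g.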"}, "[21]": {"test_system": "Heart", "experiment": "Biodistribution in female Sprague-Dawley rat heart at 5 mg/kg, po administered as single dose measured after 1 hr", "outline": "as §2"}, "[22]": {"test_system": "Muscle tissue", "experiment": "Biodistribution in male Sprague-Dawley rat muscle at 5 mg/kg, po administered as single dose measured after 4 hrs", "outline": "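[14C]apixaban (1.0 mg/mL, 20 μCi/mL) in 0.5% Tween 80 in Labrafil, given by oral gavage at 100 μCi/kg to male rats (225-252 g) fasted overnight through 4 h post-dose. One rat per time point. Carcasses frozen in hexane/dry ice and cut into 40 µm sagittal sections. QWBA read on phosphor plates against [14C]glucose standards, reported as µg eq/g. LLOQ 0.037 µg eq/g.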"}, "[23]": {"experiment": "Drug metabolism in Sprague-Dawley rat milk assessed as apixaban level at 5 mg/kg, po after 1 to 24 hrs by HPLC method", "outline": "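After a 5 mg/kg oral dose, samples were radioprofiled by HPLC. The column was C18 with a 0.4% formic acid (pH 3.2)/acetonitrile gradient at 0.7 mL/min. Fractions were collected every 0.25 min and counted for radioactivity. Peaks were identified by ESI LC/MS/MS against synthetic standards. Milk was taken at 1, 6, 12 and 24 h.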"}, "[24]": {"test_system": "Blood", "experiment": "AUC (0 to t) in female Sprague-Dawley rat blood at 5 mg/kg, po administered as single dose"}}, "data": [{"smiles": "COc1ccc(-n2nc(C(N)=O)c3c2C(=O)N(c2ccc(N4CCCC[14C]4=O)cc2)CC3)cc1", "values": [{"measurement": "Cmax", "setting": "[1]", "result": 514, "unit": "ngequiv/g"}, {"measurement": "Radiolabel recovery", "setting": "[2]", "result": 0.29, "unit": "ugequiv/g"}, {"measurement": "Radiolabel recovery", "setting": "[3]", "result": 0.07, "unit": "ugequiv/g"}, {"measurement": "Radiolabel recovery", "setting": "[4]", "result": 0.12, "unit": "ugequiv/g"}, {"measurement": "Radiolabel recovery", "setting": "[5]", "result": 0.46, "unit": "ugequiv/g"}, {"measurement": "Radiolabel recovery", "setting": "[6]", "result": 0.09, "unit": "ugequiv/g"}, {"measurement": "Radiolabel recovery", "setting": "[7]", "result": 1.12, "unit": "ugequiv/g"}, {"measurement": "Radiolabel recovery", "setting": "[8]", "result": 0.13, "unit": "ugequiv/g"}, {"measurement": "Radiolabel recovery", "setting": "[9]", "result": "Not detected assumed BLQ"}, {"measurement": "Radiolabel recovery", "setting": "[10]", "result": 0.41, "unit": "ugequiv/g"}, {"measurement": "Radiolabel recovery", "setting": "[11]", "result": 0.75, "unit": "ugequiv/g"}, {"measurement": "Radiolabel recovery", "setting": "[12]", "result": 0.06, "unit": "ugequiv/g"}, {"measurement": "Radiolabel recovery", "setting": "[13]", "result": 0.17, "unit": "ugequiv/g"}, {"measurement": "Radiolabel recovery", "setting": "[14]", "result": "Not detected assumed BLQ"}, {"measurement": "Radiolabel recovery", "setting": "[15]", "result": 0.37, "unit": "ugequiv/g"}, {"measurement": "Radiolabel recovery", "setting": "[16]", "result": 0.5, "unit": "ugequiv/g"}, {"measurement": "AUCt", "setting": "[17]", "result": 1940, "unit": "ngequiv.hr/g"}, {"measurement": "Radiolabel recovery", "setting": "[18]", "result": "Not detected assumed BLQ"}, {"measurement": "Radiolabel recovery", "setting": "[19]", "result": "Not sampled as not visualised in autoradiograph"}, {"measurement": "Radiolabel recovery", "setting": "[20]", "result": 0.27, "unit": "ugequiv/g"}, {"measurement": "Radiolabel recovery", "setting": "[21]", "result": 0.54, "unit": "ugequiv/g"}, {"measurement": "Radiolabel recovery", "setting": "[22]", "result": 0.27, "unit": "ugequiv/g"}, {"measurement": "Compound recovery", "setting": "[23]", "result": "> 96", "unit": "%"}, {"measurement": "AUCt", "setting": "[24]", "result": 3110, "unit": "ngequiv.hr/g"}]}]}
